This is an account of results in ChEMBL document CHEMBL2057154, “Discovery and optimization of novel purines as potent and selective CB2 agonists” (Bioorg Med Chem Lett, 2012).

≈ marks a conversion by molar mass, not a printed value. Calls of active or inactive are those of the source. No cut-off for these calls is given here.

Data set [1] concerns the target T1, Cannabinoid receptor 2 (Homo sapiens, UniProt P34972). The experiment in a line: Agonist activity at human CB2 receptor expressed in CHO cells assessed as [35S]-GTPgammaS binding preincubated for 25 mins measured after 30 mins by scintillation proximity assay. In kind it is functional, cell-based. For orientation: Binding of GTPγS marks nucleotide exchange on a G protein.

Data set [2] has as its target T1, Cannabinoid receptor 2. The data set can be described thus: Agonist activity at human CB2 receptor expressed in CHO cells assessed as [35S]-GTPgammaS binding preincubated for 25 mins measured after 30 mins by scintillation proximity assay relative to control. In kind it is functional, cell-based.
Data set [3] deals with T2, Cannabinoid receptor 1 (Homo sapiens, UniProt P21554). The data set can be described thus: Agonist activity at human CB1 receptor expressed in CHO cells assessed as [35S]-GTPgammaS binding preincubated for 25 mins measured after 30 mins by scintillation proximity assay relative to control. In kind it is functional, cell-based.
In data set [4] the target is T2, Cannabinoid receptor 1. The experiment in a line: Agonist activity at human CB1 receptor expressed in CHO cells assessed as [35S]-GTPgammaS binding preincubated for 25 mins measured after 30 mins by scintillation proximity assay. In kind it is functional, cell-based.
Data set [5] can be described thus: Dissociation constant, pKa of the compound. In kind it is physicochemical.
Data set [6] can be described thus: Drug metabolism in dog liver microsomes at 4 uM after 30 mins by LC-ESI/MS analysis. In kind it is ADME, Canis lupus familiaris, Microsome. The conditions noted are these: read-out: Drug metabolism.
The nature of data set [7]: Drug metabolism in rat liver microsomes at 4 uM after 30 mins by LC-ESI/MS analysis. Particulars: read-out: Drug metabolism. In kind it is ADME, Microsome. For orientation: Microsomes from liver hold many membrane-bound enzymes, among them those of drug oxidation.
A short description of data set [8]: Drug metabolism in human liver microsomes at 4 uM after 30 mins by LC-ESI/MS analysis. In kind it is ADME, Microsome. Particulars: read-out: Drug metabolism.
In data set [9] the test system is Rattus norvegicus. The experiment in a line: Analgesic activity in monoiodoacetic acid rat model of osteoarthritic pain assessed as decrease in pain at 10 mg/kg, po pretreated with CB2 antagonist SR144528 at 3 mg/kg, ip administered 30 mins prior to compound treatment. In kind it is functional, organism-based. In outline: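 SR-144528 given at 3 mg/kg ip 30 min before the oral test dose (10 mg/kg) in the rodent monoiodoacetic acid osteoarthritic knee pain model.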

The subject of data set [10] is Rattus norvegicus. The data set can be described thus: Analgesic activity in monoiodoacetic acid rat model of osteoarthritic pain assessed as decrease in pain at 10 mg/kg, po measured after 29 days relative to control. In kind it is functional, organism-based. On the set-up: dose 10 mg/kg.
The subject of data set [11] is Rattus norvegicus. The experiment in a line: Hepatic clearance in Sprague-Dawley rat at 1 mg/kg, iv. In kind it is ADME, organism-based, Liver. On the set-up: dose 1 mg/kg, route intravenous. Particulars: in vivo. In short, it runs like this:
(§1)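 Male Sprague–Dawley rats dosed 1 mg/kg iv and 1 mg/kg po; plasma pharmacokinetic parameters derived from the iv and oral arms.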

Data set [12] in a line: Volume of distribution in Sprague-Dawley rat at 1 mg/kg, iv. On the set-up: dose 1 mg/kg, route intravenous. The conditions noted are these: in vivo. In kind it is ADME, organism-based. In outline: as §1
The nature of data set [13]: Oral bioavailability in Sprague-Dawley rat at 1 mg/kg. In kind it is ADME, organism-based. Particulars: in vivo. In outline: as §1
For another data set, the target named is Cytochrome P450 2D6 (Homo sapiens, UniProt P10635). The data set can be described thus: Inhibition of CYP2D6. In kind it is ADME.
Data set [14] in a line: (§2) Binding affinity to 5HT1. On the set-up: species or system Homo sapiens.
Data set [15] addresses Voltage-gated inwardly rectifying potassium channel KCNH2 (Homo sapiens, UniProt Q12809). The experiment in a line: Displacement of [3H]dofetilide from human Erg expressed in human HEK293 cells. In kind it is cell-based. In short, it runs like this:
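hERG affinity measured by [3H]-dofetilide displacement from hERG channels stably expressed in HEK293 cells.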
For orientation: Loss of bound radioactivity is the signal in a displacement assay; it reports binding, not function.

The target in data set [16] is T3, Cannabinoid receptor 2 (Rattus norvegicus, UniProt Q9QZN9).
T3 sequence (Q9QZN9 whole entry): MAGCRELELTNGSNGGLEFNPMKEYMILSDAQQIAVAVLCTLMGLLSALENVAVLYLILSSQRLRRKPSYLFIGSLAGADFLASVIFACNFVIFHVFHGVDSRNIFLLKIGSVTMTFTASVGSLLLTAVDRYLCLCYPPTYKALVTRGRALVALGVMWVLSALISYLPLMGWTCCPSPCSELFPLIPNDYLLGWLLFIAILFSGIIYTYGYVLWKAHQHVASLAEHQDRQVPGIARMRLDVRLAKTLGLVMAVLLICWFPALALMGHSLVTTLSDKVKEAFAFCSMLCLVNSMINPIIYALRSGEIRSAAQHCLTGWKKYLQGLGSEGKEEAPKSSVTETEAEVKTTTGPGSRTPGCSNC
The data set can be described thus: Displacement of [3H]-CP-55,940 from rat CB2 receptor expressed in CHO cells. In kind it is cell-based.

Data set [17] in a line: Solubility of the compound in simulated gastrointestinal fluid at pH 6.8. In kind it is physicochemical. In outline: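 Solubility determined in simulated GI fluid at pH 6.8.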
For data set [18], the target named is T1, Cannabinoid receptor 2. The experiment in a line: Displacement of [3H]-CP-55,940 from human CB2 receptor expressed in CHO cells. In kind it is cell-based.
Data set [19] in a line: Lipophilicity, log P of the compound. In kind it is physicochemical. Particulars: octanol/water.
The species entered for data set [20] is Homo sapiens. The data set can be described thus: Selectivity ratio of EC50 for human CB1 receptor to EC50 for human CB2 receptor.
Data set [21] deals with Rattus norvegicus. The experiment in a line: Analgesic activity in monoiodoacetic acid rat model of osteoarthritic pain assessed as decrease in pain at 3 mg/kg, po measured after 29 days relative to control. In kind it is functional, organism-based. On the set-up: dose 3 mg/kg.
Data set [22] has as its system Rattus norvegicus. The data set can be described thus: Induction of hypothermia in monoiodoacetic acid rat model of osteoarthritic pain at 0.5 mg/kg, ip. In kind it is organism-based. On the set-up: dose 0.5 mg/kg, route intraperitoneal. Particulars: in vivo. In short, it runs like this: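 Rats given the non-selective cannabinoid agonist (positive control) at 0.5 mg/kg ip. Body temperature drop was the read-out, used as an in vivo marker of central CB1 receptor activation.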

The nature of data set [23]: Ratio of drug uptake in brain to plasma of Sprague-Dawley rat. In kind it is ADME. Particulars: read-out: BPR.
Data set [24] is described as follows: Aqueous solubility of the compound at pH 7. In kind it is physicochemical. The conditions noted are these: buffer.
A further data set concerns the target cytochrome P450 (Homo sapiens, UniProt P04798+P05177+P05181+P08684+P10632+P10635+P11509+P11712+P13584+P20813+P20815+P20853+P24462+P24903+P33260+P33261+P51589+P78329+P98187+Q02928+Q08477+Q16678+Q16696+Q5TCH4+Q6VVX0+Q7Z449+Q8TAV3+Q96SQ9+Q9HB55). The experiment in a line: Inhibition of cytochrome P450. In kind it is ADME.
For data set [25], the species on record is Homo sapiens. The data set is described as §2.

T1 sequence (P34972 whole entry): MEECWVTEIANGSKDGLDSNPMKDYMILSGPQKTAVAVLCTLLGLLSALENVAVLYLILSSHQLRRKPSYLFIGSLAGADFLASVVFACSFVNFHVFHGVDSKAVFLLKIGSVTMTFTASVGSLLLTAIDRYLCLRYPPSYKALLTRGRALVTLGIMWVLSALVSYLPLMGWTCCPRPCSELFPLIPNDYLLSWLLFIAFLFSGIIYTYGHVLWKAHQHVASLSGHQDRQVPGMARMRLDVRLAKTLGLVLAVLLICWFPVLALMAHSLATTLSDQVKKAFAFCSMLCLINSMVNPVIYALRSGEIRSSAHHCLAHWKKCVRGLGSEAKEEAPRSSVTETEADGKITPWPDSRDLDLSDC
T2 sequence (P21554 whole entry): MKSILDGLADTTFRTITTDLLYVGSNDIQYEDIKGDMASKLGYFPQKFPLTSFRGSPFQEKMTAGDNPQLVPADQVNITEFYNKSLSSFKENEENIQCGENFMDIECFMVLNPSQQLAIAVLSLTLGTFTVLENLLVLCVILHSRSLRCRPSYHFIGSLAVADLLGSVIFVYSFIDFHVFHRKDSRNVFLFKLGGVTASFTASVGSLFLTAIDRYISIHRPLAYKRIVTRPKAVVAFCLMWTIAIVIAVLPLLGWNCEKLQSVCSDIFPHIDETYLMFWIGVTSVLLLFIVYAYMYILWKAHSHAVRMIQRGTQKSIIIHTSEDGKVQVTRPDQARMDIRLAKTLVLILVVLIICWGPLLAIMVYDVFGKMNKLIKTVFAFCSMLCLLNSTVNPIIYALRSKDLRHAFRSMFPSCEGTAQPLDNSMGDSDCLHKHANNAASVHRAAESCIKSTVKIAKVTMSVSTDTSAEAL
Cytochrome P450 2D6, sequence (P10635 whole entry): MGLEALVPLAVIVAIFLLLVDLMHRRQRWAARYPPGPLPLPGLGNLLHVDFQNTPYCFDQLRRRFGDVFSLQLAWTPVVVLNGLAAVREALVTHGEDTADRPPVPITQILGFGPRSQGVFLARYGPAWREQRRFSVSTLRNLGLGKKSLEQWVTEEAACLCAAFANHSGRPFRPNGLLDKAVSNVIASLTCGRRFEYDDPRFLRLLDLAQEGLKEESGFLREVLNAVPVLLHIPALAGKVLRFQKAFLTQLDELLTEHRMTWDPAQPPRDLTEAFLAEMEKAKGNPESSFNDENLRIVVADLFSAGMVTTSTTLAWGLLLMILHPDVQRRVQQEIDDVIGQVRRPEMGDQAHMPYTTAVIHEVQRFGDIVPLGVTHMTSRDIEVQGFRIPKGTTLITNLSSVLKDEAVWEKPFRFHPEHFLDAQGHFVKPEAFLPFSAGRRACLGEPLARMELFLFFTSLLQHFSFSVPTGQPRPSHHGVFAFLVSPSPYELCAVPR
Voltage-gated inwardly rectifying potassium channel KCNH2, sequence (Q12809 whole entry): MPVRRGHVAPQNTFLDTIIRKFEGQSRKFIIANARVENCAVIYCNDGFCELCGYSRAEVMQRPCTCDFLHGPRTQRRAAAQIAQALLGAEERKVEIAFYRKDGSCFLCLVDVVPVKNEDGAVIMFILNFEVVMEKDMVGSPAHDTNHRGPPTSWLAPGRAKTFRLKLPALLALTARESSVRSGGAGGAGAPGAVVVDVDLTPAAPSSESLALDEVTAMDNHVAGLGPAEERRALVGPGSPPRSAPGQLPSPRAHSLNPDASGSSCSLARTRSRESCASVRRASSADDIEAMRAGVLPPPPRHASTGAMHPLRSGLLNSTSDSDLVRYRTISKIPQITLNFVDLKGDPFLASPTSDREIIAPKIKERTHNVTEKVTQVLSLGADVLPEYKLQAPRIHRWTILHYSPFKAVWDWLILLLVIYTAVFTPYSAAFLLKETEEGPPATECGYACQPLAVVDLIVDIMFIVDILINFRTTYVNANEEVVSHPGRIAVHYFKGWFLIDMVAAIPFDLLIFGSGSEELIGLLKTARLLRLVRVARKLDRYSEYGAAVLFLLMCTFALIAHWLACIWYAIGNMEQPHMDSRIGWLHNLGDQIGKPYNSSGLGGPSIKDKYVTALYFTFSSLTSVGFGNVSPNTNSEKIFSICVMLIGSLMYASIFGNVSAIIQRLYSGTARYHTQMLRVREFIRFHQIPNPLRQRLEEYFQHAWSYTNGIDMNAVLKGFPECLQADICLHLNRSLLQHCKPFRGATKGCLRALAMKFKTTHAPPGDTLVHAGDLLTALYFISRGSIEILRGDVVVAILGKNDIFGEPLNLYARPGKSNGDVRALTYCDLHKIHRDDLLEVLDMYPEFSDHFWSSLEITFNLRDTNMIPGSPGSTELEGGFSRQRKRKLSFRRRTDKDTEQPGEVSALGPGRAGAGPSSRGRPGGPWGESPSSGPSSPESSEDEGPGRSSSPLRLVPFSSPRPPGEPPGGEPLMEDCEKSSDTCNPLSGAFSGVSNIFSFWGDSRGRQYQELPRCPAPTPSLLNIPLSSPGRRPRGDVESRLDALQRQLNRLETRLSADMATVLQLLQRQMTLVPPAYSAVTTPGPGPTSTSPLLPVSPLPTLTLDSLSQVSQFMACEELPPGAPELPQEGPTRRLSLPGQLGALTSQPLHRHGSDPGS

For `CCN1CCN(c2nc(C)nc3sc(-c4ccccc4)cc23)CC1`, the EC50 on Cannabinoid receptor 2 [1] was determined as 24.8 nM; at Cannabinoid receptor 1 [4], 2600 nM. Besides, the Efficacy on Cannabinoid receptor 2 [2] was determined as 84.5%; at Cannabinoid receptor 1 [3], 73.6%. In [5], this molecule returned a pKa of 7.5. In addition, the metabolised at 0.5 h, 4 µM amounted to 97% in [6], 94% in [7] and 73% in data set [8]. Moreover, the result in the data set on Rattus norvegicus [9] was inactive. Besides, the result with Rattus norvegicus [10] was Active. The molecule also gave a CLH in the data set on Rattus norvegicus [11] of 90 mL/min/kg. The same molecule registered a Vd in [12] of 10 L/kg. Besides, in data set [13], the bioavailability stood at 91%. Also, the IC50 against Cytochrome P450 2D6 is 3000 nM; in data set [15] it was > 10000 nM. Besides, the Ki in [14] stood at 1000 nM; at Cannabinoid receptor 2 [16] it was 16 nM; at Cannabinoid receptor 2 [18] it was 82 nM. In data set [17], the solubility is > 200 µM. In data set [19], the logP was 3.7. Besides, the Ratio EC50 in the data set filed under Homo sapiens [20] is 104.

As for `O=C(O)Cc1ccccc1Nc1c(Cl)cccc1Cl`, in the data set on Rattus norvegicus [21], the result was Active.

Turning to `Cc1nc(N2CCN(C)CC2)c2cc(-c3ccccc3)sc2n1`, the EC50 on Cannabinoid receptor 2 [1] is 44.4 nM; at Cannabinoid receptor 1 [4], 5910 nM. The Efficacy is 90.6% on Cannabinoid receptor 2 [2] and 70.9% at Cannabinoid receptor 1 [3]. Also, the values for the metabolised at 0.5 h, 4 µM in data set [6], in data set [7] and in data set [8] were 97%, 95% and 56%, respectively. The Ratio EC50 in the data set listed under Homo sapiens [20] came out at 133.

Turning to `COC(=O)NCCn1c(-c2ccccc2Cl)nc2c(N3CCN(C)CC3)nc(C)nc21`, the values for the EC50 on Cannabinoid receptor 2 [1] and at Cannabinoid receptor 1 [4] were 47.5 nM and > 100000 nM, respectively. On Cannabinoid receptor 2 [2], the Efficacy is 79.5%. The values for the metabolised at 0.5 h, 4 µM in [6], in data set [7] and in data set [8] were 62%, 25% and 14%, respectively. In addition, in the data set filed under Homo sapiens [20], the Ratio EC50 was > 2110.

Turning to `CC(=O)N1CCN(c2nc(C)nc3sc(-c4ccccc4)cc23)CC1`, the EC50 is 184 nM on Cannabinoid receptor 2 [1] and > 100000 nM at Cannabinoid receptor 1 [4]. The Efficacy at Cannabinoid receptor 2 [2] worked out at 95.4%. The metabolised at 0.5 h, 4 µM amounted to 62% in [6], 28% in data set [7] and 25% in data set [8]. The concentration in solution in data set [17] (solubility) was 41 µM (≈ 14.5 µg/mL). Also, in the data set filed under Homo sapiens [20], the Ratio EC50 was > 543.

On to `CCCCCCC(C)(C)c1ccc([C@@H]2C[C@H](O)CC[C@H]2CCCO)c(O)c1` [CP-55940], for which the Activity result in the data set on Rattus norvegicus [22] is given as “Toxic”.

Consider `CCN1CCN(c2nc(C)nc3c2nc(-c2ccccc2Cl)n3C)CC1`, for which, in data set [23], the Kp stood at 1. In addition, the solubility in [24] was > 2000 µg/mL. The IC50 against cytochrome P450 was > 10000 nM. Moreover, the result in the data set filed under Homo sapiens [25] was Active. This molecule also registered a logP in [19] of 3.1.

Regarding `Cc1nc(N2CCC(C)CC2)c2cc(-c3ccccc3)sc2n1`, the EC50 is 199 nM on Cannabinoid receptor 2 [1] and > 100000 nM on Cannabinoid receptor 1 [4]. Besides, the Efficacy at Cannabinoid receptor 2 [2] was 85.3%. Besides, the metabolised at 0.5 h, 4 µM in [6] came out at 75%; in data set [7], 93%; in [8] it was 49%. In addition, in the data set listed under Homo sapiens [20], the Ratio EC50 was > 502.

In general, EC50 refers to the concentration needed to bring the measured effect to its halfway point. For orientation: pKa means the negative logarithm of the acid dissociation constant. Read a high pKa as a group that holds its proton tightly. The term Vd denotes the apparent volume that relates the amount in the body to the concentration in plasma or blood. As usually defined, the bioavailability is the share of a dose that reaches the circulation, judged against a reference dose that is usually intravenous. A lower bioavailability goes with little systemic uptake. Broadly, the IC50 is the concentration needed to halve the response being measured. Read a low IC50 as higher potency. By Ki is commonly meant a measure of affinity in units of concentration, obtained from inhibition or displacement. Low values mean a stronger hold on the target, high ones a looser hold on the target. By solubility is commonly meant the concentration that dissolves in the medium under given conditions. By logP is commonly meant a log measure of how a compound divides between an organic and an aqueous phase.
